In ChEMBL document CHEMBL4765370, “Design, synthesis, and biological evaluation of aryl piperazines with potential as antidiabetic agents via the stimulation of glucose uptake and inhibition of NADH:ubiquinone oxidoreductase” (Eur J Med Chem, 2020):

What was measured:
[1] = AUCall in C57 Black mouse liver at 10 mg/kg, po; format: ADME, organism-based; parameters: dose 10 mg/kg
In short: (§1)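 Male C57BL/6 mice were given a single 10 mg/kg dose either intravenously or orally. The oral and IV solutions were formulated in 10% DMSO, 10% cremaphor and 80% saline. Concentrations in plasma and in the tissues collected were determined after dosing, with n = 3 per route. Values are given as mean ± SEM.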

[2] = Volume of distribution in C57 Black mouse kidney at 10 mg/kg, iv; format: ADME, organism-based
In short: (§2)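 Male C57BL/6 mice (n = 3) dosed at 10 mg/kg by IV or oral (PO) route. Dosing solutions were formulated in 10% DMSO, 10% cremaphor and 80% saline. Compound levels were measured in plasma and tissues over time, and values are given as mean ± SEM.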

[3] = Tmax in C57 Black mouse brain at 10 mg/kg, po; format: ADME, organism-based; in short: as §2
[4] = Half life in C57 Black mouse brain at 10 mg/kg, po; format: ADME, organism-based; in short: as §1
[5] = Half life in C57 Black mouse plasma at 10 mg/kg, po; format: ADME, organism-based; in short: as §2
[6] = Half life in C57 Black mouse kidney at 10 mg/kg, iv; format: ADME, organism-based; in short: as §2
[7] = AUCinfinity in C57 Black mouse brain at 10 mg/kg, po; format: ADME, organism-based; parameters: route oral, time infinity, dose 10 mg/kg; in short: as §1
[8] = Half life in C57 Black mouse muscle at 10 mg/kg, iv; format: ADME, organism-based, Muscle tissue; in short: as §2
[9] = AUCall in C57 Black mouse plasma at 10 mg/kg, iv; format: ADME, organism-based; parameters: dose 10 mg/kg; in short: as §1
[10] = AUCinfinity in C57 Black mouse plasma at 10 mg/kg, po; format: ADME, organism-based; parameters: route oral, time infinity, dose 10 mg/kg; in short: as §1
[11] = AUCall in C57 Black mouse brain at 10 mg/kg, iv; format: ADME, organism-based; parameters: dose 10 mg/kg; in short: as §1
[12] = AUCinfinity in C57 Black mouse liver at 10 mg/kg, po; format: ADME, organism-based; parameters: time infinity, route oral, dose 10 mg/kg; in short: as §1
C2C12 = test: Induction of glucose uptake in mouse C2C12 cells assessed as [3H]2-deoxyglucose uptake preincubated for 16 hrs followed by followed by [3H]2-deoxyglucose addition and measured after 10 mins by liquid scintillation counting method; format: functional
In short: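 C2C12 mouse myoblasts were grown in high-glucose DMEM with 10% FBS. At 80% confluence they were differentiated into myotubes with 2% horse serum. Myotubes were exposed to compound (10 µM) for 16 h in medium with 0.1% horse serum, then washed with KRB pH 7.4 and given 1 µCi/mL [3H]-2-deoxyglucose for 10 min at 37 °C. After ice-cold washes and 0.1% SDS lysis, scintillation counts were normalised to BCA protein. Results are fold change vs DMSO, mean ± SEM, one-way ANOVA.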

[13] = AUCinfinity in C57 Black mouse kidney at 10 mg/kg, iv; format: ADME, organism-based; parameters: route intravenous, time infinity, dose 10 mg/kg; in short: as §1
[14] = Apparent permeability in MDCK-MDR1 cells at 10 uM after 30 mins by LC-MS/MS analysis; format: ADME, cell-based, Canis lupus familiaris; settings: dog
In short: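 Test article was taken from a 10 mM DMSO stock and diluted in DMEM to a final 10 µM donor solution, with 10 µM propranolol as internal standard. It was applied to hMDR1-MDCK monolayers on filters. Transfer to the receiver compartment was measured over 30 min in both directions, apical-to-basolateral and basolateral-to-apical. Quantification was by LC-MS/MS, n = 3.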

[15] = Clearance in C57 Black mouse plasma at 10 mg/kg, iv; format: ADME, organism-based; settings: in vivo; in short: as §1
[16] = Cmax in C57 Black mouse muscle at 10 mg/kg, iv; format: ADME, organism-based, Muscle tissue; parameters: route intravenous, dose 10 mg/kg; in short: as §1
[17] = AUCinfinity in C57 Black mouse spleen at 10 mg/kg, iv; format: ADME, organism-based; parameters: time infinity, route intravenous, dose 10 mg/kg; in short: as §1
[18] = AUClast in C57 Black mouse spleen at 10 mg/kg, iv; format: ADME, organism-based; parameters: time 0 - last, route intravenous, dose 10 mg/kg; in short: as §1
[19] = AUClast in C57 Black mouse brain at 10 mg/kg, po; format: ADME, organism-based; parameters: route oral, time 0 - last, dose 10 mg/kg; in short: as §1
[20] = AUCinfinity in C57 Black mouse brain at 10 mg/kg, iv; format: ADME, organism-based; parameters: time infinity, route intravenous, dose 10 mg/kg; in short: as §1
[21] = Protein binding mouse serum at 1 uM after 60 to 120 mins by HPLC-MS/MS analysis; format: ADME, cell-free; settings: time 60-120 min, read-out: PB (converted)
[22] = Intrinsic clearance in mouse microsomes at 1 uM up to 120 mins by HPLC/MS-MS analysis; format: ADME, Microsome
[23] = AUCall in C57 Black mouse liver at 10 mg/kg, iv; format: ADME, organism-based; parameters: dose 10 mg/kg; in short: as §1
[24] = Half life in C57 Black mouse spleen at 10 mg/kg, po; format: ADME, organism-based; in short: as §2
[25] = Tmax in C57 Black mouse spleen at 10 mg/kg, po; format: ADME, organism-based; in short: as §2
[26] = Clearance in C57 Black mouse assessed as liver blood flow at 10 mg/kg, iv or po; format: ADME, organism-based; settings: in vivo
[27] = Intrinsic clearance in mouse hepatocytes at 1 uM up to 120 mins by HPLC-MS/MS analysis; format: ADME, cell-based, Hepatocyte; settings: 2 h
[28] = AUClast in C57 Black mouse muscle at 10 mg/kg, iv; format: ADME, organism-based, Muscle tissue; parameters: time 0 - last, route intravenous, dose 10 mg/kg; in short: as §1
[29] = Half life in mouse microsomes at 1 uM up to 120 mins by HPLC/MS-MS analysis; format: ADME, Microsome
[30] = Tmax in C57 Black mouse liver at 10 mg/kg, iv; format: ADME, organism-based; in short: as §2
[31] = Intrinsic clearance in human microsomes at 1 uM up to 120 mins by HPLC/MS-MS analysis; format: ADME, Microsome
[32] = Half life in C57 Black mouse plasma at 10 mg/kg, iv; format: ADME, organism-based; in short: as §2
[33] = Half life in C57 Black mouse brain at 10 mg/kg, iv; format: ADME, organism-based; in short: as §1
[34] = Tmax in C57 Black mouse brain at 10 mg/kg, iv; format: ADME, organism-based; in short: as §2
[35] = AUCall in C57 Black mouse plasma at 10 mg/kg, po; format: ADME, organism-based; parameters: dose 10 mg/kg; in short: as §1
[36] = AUClast in C57 Black mouse spleen at 10 mg/kg, po; format: ADME, organism-based; parameters: time 0 - last, route oral, dose 10 mg/kg; in short: as §1
[37] = AUClast in C57 Black mouse kidney at 10 mg/kg, po; format: ADME, organism-based; parameters: time 0 - last, route oral, dose 10 mg/kg; in short: as §1
CYP2C19 = CYP2C19 (Homo sapiens, UniProt P33261); test: Inhibition of human CYP2C19 using fluorogenic substrate incubated for 60 mins in presence of NADPH by fluorescence assay relative to control; format: ADME; settings: probe fluorogenic substrate
Sequence of CYP2C19 (P33261 whole entry): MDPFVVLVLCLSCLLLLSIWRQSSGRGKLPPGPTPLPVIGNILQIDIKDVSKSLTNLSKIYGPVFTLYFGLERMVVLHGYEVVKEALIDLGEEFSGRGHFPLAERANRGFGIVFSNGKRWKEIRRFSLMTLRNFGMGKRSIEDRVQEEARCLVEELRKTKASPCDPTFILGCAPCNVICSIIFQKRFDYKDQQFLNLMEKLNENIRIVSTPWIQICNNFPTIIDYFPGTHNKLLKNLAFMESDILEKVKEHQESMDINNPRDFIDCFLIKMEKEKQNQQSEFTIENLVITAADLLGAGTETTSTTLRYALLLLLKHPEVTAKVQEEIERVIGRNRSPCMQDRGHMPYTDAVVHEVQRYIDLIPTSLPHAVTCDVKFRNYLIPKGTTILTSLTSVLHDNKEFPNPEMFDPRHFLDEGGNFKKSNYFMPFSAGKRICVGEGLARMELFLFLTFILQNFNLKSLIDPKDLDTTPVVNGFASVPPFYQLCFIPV
In short: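 Baculosomes each expressing a single cDNA-derived human P450 isozyme were incubated with compound at 10 µM, a fluorogenic substrate and NADPH. Incubation was at 37 °C for at least 60 min before fluorescence was read, n = 3.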

[38] = Cmax in C57 Black mouse kidney at 10 mg/kg, po; format: ADME, organism-based; parameters: route oral, dose 10 mg/kg; in short: as §1
[39] = Tmax in C57 Black mouse liver at 10 mg/kg, po; format: ADME, organism-based; in short: as §2
[40] = AUClast in C57 Black mouse plasma at 10 mg/kg, po; format: ADME, organism-based; parameters: route oral, time 0 - last, dose 10 mg/kg; in short: as §1
[41] = Tmax in C57 Black mouse kidney at 10 mg/kg, po; format: ADME, organism-based; in short: as §2
[42] = Tmax in C57 Black mouse spleen at 10 mg/kg, iv; format: ADME, organism-based; in short: as §2

AUC [1]: 4050 ng·h/mL
Vd [2]: 3.06 L/kg
Tmax [3]: 15 min
half-life [4]: 27.6 min
half-life [5]: 45.6 min
half-life [6]: 45.6 min
AUC(0-inf) [7]: 774 ng·h/mL
half-life [8]: 31.2 min
AUC [9]: 240 ng·h/mL
AUC(0-inf) [10]: 523 ng·h/mL
AUC [11]: 246 ng·h/mL
AUC(0-inf) [12]: 4090 ng·h/mL
AUC(0-inf) [13]: 348 ng·h/mL
Papp at 0.5 h, 10 µM [14]: 27.1 ×10⁻⁶ cm/s
CL [15]: 68.37 mL/min/kg
Cmax [16]: 165 ng/mL
AUC(0-inf) [17]: 475 ng·h/mL
AUC(0-t) [18]: 463 ng·h/mL
AUC(0-t) [19]: 763 ng·h/mL
AUC(0-inf) [20]: 253 ng·h/mL
fraction unbound at 1 µM [21]: 0.0052
microsomal CLint at 1 µM [22]: 226 µL/min/mg
AUC [23]: 487 ng·h/mL
half-life [24]: 66 min
Tmax [25]: 15 min
clearance [26]: 90 mL/min/kg
CLH [27]: 8 µL/min
AUC(0-t) [28]: 77.3 ng·h/mL
half-life at 1 µM [29]: 6 min
Tmax [30]: 1.8 min
microsomal CLint at 1 µM [31]: 116 µL/min/mg
half-life [32]: 27 min
half-life [33]: 30 min
Tmax [34]: 1.8 min
AUC [35]: 520 ng·h/mL
AUC(0-t) [36]: 1260 ng·h/mL
AUC(0-t) [37]: 1220 ng·h/mL
inhibition at 1 h (CYP2C19): 75.5%
Cmax [38]: 1640 ng/mL
Tmax [39]: 15 min
AUC(0-t) [40]: 520 ng·h/mL
Tmax [41]: 15 min
Tmax [42]: 1.8 min
SMILES: O=C(CCCc1cccs1)N1CCN(c2ccc(C(F)(F)F)cc2)CC1
fold change (FC) (C2C12): 2.57
